OX1R antag-1 = antagonists of human orexin 1 receptor (OX1R). O43613. OX1R-expressing cells, FRET antagonist read-out. inhibition, % at 6.6 µM. 1.8% of 330,000 active; in the data active = inhibition mostly above about 38%, no sharp cut-off; inactive = mostly below about 40%
Target sequence (O43613 whole entry, looked up): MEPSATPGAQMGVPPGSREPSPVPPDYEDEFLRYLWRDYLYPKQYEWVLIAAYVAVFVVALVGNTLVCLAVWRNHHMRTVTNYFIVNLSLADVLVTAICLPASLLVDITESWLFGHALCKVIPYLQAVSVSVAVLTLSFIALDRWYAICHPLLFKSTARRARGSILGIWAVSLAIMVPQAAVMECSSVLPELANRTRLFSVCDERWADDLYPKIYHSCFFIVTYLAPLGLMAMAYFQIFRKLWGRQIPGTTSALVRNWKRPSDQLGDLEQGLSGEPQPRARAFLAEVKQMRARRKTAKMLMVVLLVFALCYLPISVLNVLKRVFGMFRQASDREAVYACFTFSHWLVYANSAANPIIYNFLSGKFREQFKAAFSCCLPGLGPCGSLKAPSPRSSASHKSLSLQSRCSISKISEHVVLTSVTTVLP
GPR7 antagonist = antagonists of human GPR7 (neuropeptides B/W receptor 1). GPR7-expressing cells, fluorescence antagonist assay. inhibition, % at 4.4 µM. 1.1% of 290,000 active. P48145. AID 1861; in the data active = inhibition above about 16%, passing the limit was not always enough;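 also: cells stimulated with the agonist NPW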
TAAR1 antagonist = antagonists of human TAAR1; AID 624466; inhibition, % at 3 µM; 1.5% of 360,000 active; CHO RD-HGA16 TAAR1, Fluo-8 calcium fluorescence, antagonist;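 active = inhibition above a per-plate cutoff, the mean inhibition of test compounds on that plate plus 3 SD, cut at about 49% in these data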
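Test system: CHO RD-HGA16 cells bearing hTAAR1 | Reagent: β-PEA, EC80 | Compound dosing: 3 µM, single point | Schedule: Dye loading 75 min at 37 °C, then 30 min room temperature | Signal: Calcium fluorescence with Fluo-8 | Evaluation: Percent inhibition of PEA-evoked calcium signal, max/basal emission ratio | Control set: DMSO-only wells and EC80 β-PEA-stimulated wells | Repeats: Singlicate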
TAAR1 ag = human TAAR1 agonism; CHO RD-HGA16 TAAR1, Fluo-8 calcium fluorescence; vehicle wells 0%, saturating PEA agonist 100%; activation, % at 3 µM; 0.99% of 360,000 active; AID 624467;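 active = activation above the mean activation of all test compounds in the run plus 3 SD, cut at about 38% in these data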
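System: CHO RD-HGA16 cells carrying human TAAR1 plus Gα16; Incubation: 17-24 h seeding, 75 min 37 °C dye, 30 min RT; Measured by: Fluo-8 fluorescence, 5 s baseline then 140 s kinetic read; Control set: DMSO and PEA EC100; Replication: single well for each compound.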
OX1R antag-2 = antagonists of human orexin 1 receptor | CHO/OX1R cells, Fluo-8 calcium fluorescence, orexin A | 0.43% of 330,000 active | AID 434989 | O43613 | inhibition, % at 5 µM;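 active = inhibition above its plate's threshold, mean inhibition of all tested compounds on the plate plus 3 SD, cut at about 37% in these data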
CHO parental Ca = counter-screen: ATP calcium response change in parental CHO cells. parental CHO-K1, ATP-induced calcium, Fluo-8 fluorescence. inhibition, % at 5.6 µM. 0.63% of 330,000 active. AID 463079;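 active = inhibition above that plate's mean sample inhibition plus 3 SD, cut at about 26% in these data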
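Material: parental CHO cells / Compound: single nominal dose of 5.6 µM per compound / Signal: Fluo-8 fluorescence / Replicates: singlicate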
Hits are given with their value; i = inactive; nt = not tested or not shown. Sampled rows, rich in hits. Any-hit rate of the full collection: about 4.5%.

SMILES	OX1R antag-1	GPR7 antagonist	TAAR1 antagonist	TAAR1 ag	OX1R antag-2	CHO parental Ca
COC(=O)c1cccc(-c2ccc(/C=N/N3C(=O)C4C5C=CC(C6CC56)C4C3=O)o2)c1 (stereo not drawn)	i	i	i	i	i	i
Cc1ccc(S(=O)(=O)N2CCC[C@H]2C(=O)Nc2ccccc2Cl)cc1	61	nt	i	i	i	i
COc1ccc(NC(=O)c2cc(-c3cc(Cl)ccc3C)n[nH]2)c(OC)c1	nt	nt	i	i	nt	nt
O=C(O)c1ccccc1C(=O)NCCCCCCNC(=O)c1ccccc1C(=O)O	i	i	i	i	i	i
C[C@H](NC(=O)c1nc[nH]c1C(=O)NCc1ccc(CNC(=O)OC(C)(C)C)cc1)C(=O)OCc1ccccc1	i	nt	82	i	i	i
CCc1nc2c(OCc3ccccc3C(=O)OC)cccn2c1N(C)C(=O)Nc1ccccc1OC	nt	nt	i	i	nt	nt
Cc1ccc(C2=N/C(=C\c3coc4ccccc4c3=O)C(=O)O2)cc1	nt	nt	i	i	nt	nt
CC12CCC(C(=O)CC1=O)C2(C)C (stereo not drawn)	nt	nt	i	i	nt	nt
CCOC(=O)c1sc(NC(=O)CSc2nc(C)cc(C)n2)c(C#N)c1C	i	i	i	i	i	i
CCOC(=O)c1cnc(-n2[nH]c(C)c(Cc3ccccc3)c2=O)[nH]c1=O	i	17	i	i	i	i
COc1cc2c(C#CCCO)c(-c3ccsc3)oc(=O)c2cc1OC	61	nt	i	i	i	i
COc1ccccc1/C=C/C(=O)OCC(=O)N1CCc2ccccc21	32	nt	i	i	i	i
Cc1cccc(OC(=O)c2ccc3c(=O)n4c(nc3c2)CCC4)c1	nt	nt	i	i	nt	nt
Nc1nc(N)nc(-c2ccccc2)n1	i	i	i	i	i	i
CCNC(=O)c1cc2c(=O)n3cccc(C)c3nc2n(CCc2ccccc2)c1=N	i	i	i	i	i	i
O=C(c1ccc([N+](=O)[O-])o1)N1CCN(Cc2ccccc2)CC1	30.3	i	i	i	i	i
O=C1CC(SC(=S)C2CCCC2=O)C(=O)N1 (stereo not drawn)	nt	nt	i	i	nt	nt
CN(C)c1ccc(-c2csc(C(C)(O)c3ccc(F)c(F)c3)n2)cc1 (stereo not drawn)	nt	nt	i	i	nt	nt
O=C(Nc1ccc(NC(=O)c2ccccc2)c2ccccc12)c1ccccc1	nt	nt	i	i	nt	nt
C#CCSc1nc(-c2cccs2)ccc1C#N	i	i	i	i	i	i
Cn1c(SCc2cccc(F)c2)nnc1-c1ccncc1	i	i	i	i	i	i
COc1ccc(CCNC(=O)C2CC3Cn4c(nc5cc(Cl)c(Cl)cc54)C3N2C)cc1 (stereo not drawn)	i	nt	i	i	i	i
COc1ccc(CC(=O)Nc2cccc(S(=O)(=O)N3CCCCCC3)c2)cc1OC	i	i	i	i	i	49
CCN(CC)C(=O)c1ccc2nc([C@@H]3O[C@H](CO)[C@H](O)[C@H](O)[C@H]3O)[nH]c2c1	nt	nt	i	i	nt	nt
COc1cccc(/C=C2/SC(=S)N(CCCC(=O)Nc3ccc(O)cc3)C2=O)c1	73	i	i	i	i	i
SMILES	OX1R antag-1	GPR7 antagonist	TAAR1 antagonist	TAAR1 ag	OX1R antag-2	CHO parental Ca
CC1CN(C(=O)c2ccccc2C(=O)c2ncc[nH]2)CC(C)O1 (stereo not drawn)	i	i	i	40	i	i
Cc1cc2c3c(c1)C1(SCC(=O)N1c1ccc(F)cc1)C(=O)N3C(C)(C)CC2C (stereo not drawn)	i	i	i	48	i	i
Cc1csc(=O)n1CCC(=O)NCc1ccc(F)cc1	i	nt	i	i	i	i
CCOC(=O)c1ccc(CN2Cc3ccccc3C2=O)cc1	i	i	i	i	i	i
CCC(C(=O)NCCCN(CC)Cc1ccccc1)n1nc(C)c2sc3ccccc3c2c1=O (stereo not drawn)	i	i	i	i	i	i
Cc1ccccc1C(=O)N[C@H](C(=O)N1CCC[C@H]1C(=O)NC1CCCC1)C1CCCCC1	nt	nt	i	i	nt	nt
CN(C)c1ccc2nc3ccc(=[N+](C)C)cc-3sc2c1	59	i	i	i	i	i
CCOC(=O)c1cnc(Cc2ccccc2)[nH]c1=O	i	i	i	i	i	i
CCOC(=O)N(C)C[C@H]1OCc2cnnn2CCCC(=O)N([C@H](C)CO)C[C@@H]1C	nt	nt	i	i	nt	nt
c1ccc(CN2c3ccccc3-c3nc4ccccc4n3C2c2ccccn2)cc1 (stereo not drawn)	i	i	55	i	i	i
Cc1ccccc1C(=O)Nc1ccc(N2CCCC2)cc1	i	i	54	i	i	i
N#Cc1cccc(C#N)c1Oc1ccc(S(=O)(=O)Nc2ccc(Cl)cc2)cc1	i	i	i	i	i	43
COc1ccc(N2CCn3c2nc2c3c(=O)n(CCCc3ccccc3)c(=O)n2C)c(OC)c1	i	i	i	i	i	55
COc1ccc(CN2CCc3ccc(NC(=O)CCc4ccccc4OC)cc3C2)c(O)c1	i	i	59	i	i	i
Cn1c2nc(=O)[nH]c(=O)c-2cc2ccccc21	nt	nt	i	i	nt	nt
COc1cccc(-c2cccc(-c3nc(C(=O)NCCCN4CCOCC4)cc4c3[C@H](CCO)N(S(=O)C(C)(C)C)C4)c2)c1 (stereo partly drawn)	nt	nt	52.0	i	nt	nt
Cc1cc(SCC(=O)N/N=C/c2ccc(O)cc2O)nc2ccccc12	50.2	i	i	i	i	i
Cn1cc(C(=O)N/N=C/c2cccc([N+](=O)[O-])c2)c2ccccc21	43	i	i	i	i	i
C=C(C)Cn1c2ccc(NC(=O)CCOCC)cc2c(=O)n1C	nt	nt	i	i	nt	nt
